How the values were obtained:
[1] = Biodistribution in CD1 mouse urine at 200 to 300 kBq, iv measured at 30 mins by gamma counting analysis; assay type: ADME, organism-based; settings: in vivo, 0.5 h
How it was run: (§1)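 Female CD-1 mice given 200–300 kBq tracer intravenously. Animals anaesthetised for blood and urine sampling, then killed by cervical dislocation at 5, 15, 30 or 60 min (n = 3 per time; n = 7 at 60 min). Organs removed and weighed, activity gamma-counted, expressed as % injected dose per g wet weight. Blocking arm: 10 mg/kg i.p. in 0.9% saline, 10 min before tracer; two-tailed unpaired t test versus control.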

[2] = system: Mus musculus; assay: Biodistribution in CD1 mouse adrenal at 200 to 300 kBq, iv measured at 15 mins by gamma counting analysis; assay type: ADME, organism-based, Adrenal gland; settings: in vivo, 0.25 h
How it was run: (§2)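 Female CD-1 mice, 200–300 kBq radiotracer given iv, n = 3 per time point. Animals anaesthetised for blood and urine sampling, then killed by cervical dislocation at 5, 15, 30 or 60 min p.i. Organs removed, weighed and gamma-counted; uptake expressed as % injected dose per g wet tissue.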

[3] = system: Brain; assay: Biodistribution in CD1 mouse brain at 200 to 300 kBq, iv measured at 60 mins by gamma counting analysis; assay type: ADME, organism-based; settings: in vivo, 1 h; how it was run: as §2
[4] = system: Mus musculus; assay: Biodistribution in CD1 mouse small intestine at 200 to 300 kBq, iv measured at 5 mins by gamma counting analysis; assay type: ADME, organism-based; settings: in vivo
How it was run: (§3)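 Female CD-1 mice received 200–300 kBq [18F]radiotracer intravenously. Blood and urine were sampled under anaesthesia, then mice were killed by cervical dislocation at 5, 15, 30 or 60 min p.i. (n = 3; control at 60 min n = 7). Organs were removed and weighed, activity was gamma-counted, and uptake was expressed as % injected dose per g wet tissue.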

[5] = system: Pancreas; assay: Biodistribution in CD1 mouse pancreas at 200 to 300 kBq, iv measured at 60 mins by gamma counting analysis; assay type: ADME, organism-based; settings: in vivo, 1 h; how it was run: as §3
[6] = system: Femur; assay: Biodistribution in CD1 mouse femur at 200 to 300 kBq, iv measured at 5 mins by gamma counting analysis; assay type: ADME, organism-based; settings: in vivo; how it was run: as §2
[7] = system: Mus musculus; assay: Biodistribution in CD1 mouse thymus at 200 to 300 kBq, iv measured at 60 mins by gamma counting analysis; assay type: ADME, organism-based; settings: in vivo, 1 h; how it was run: as §1
[8] = system: Muscle tissue; assay: Biodistribution in CD1 mouse muscle at 200 to 300 kBq, iv measured at 5 mins by gamma counting analysis; assay type: ADME, organism-based; settings: in vivo; how it was run: as §3
[9] = system: Blood; assay: Biodistribution in CD1 mouse blood at 200 to 300 kBq, iv measured at 5 mins by gamma counting analysis; assay type: ADME, organism-based; settings: in vivo; how it was run: as §2
[10] = system: Kidney; assay: Biodistribution in CD1 mouse kidney at 200 to 300 kBq, iv measured at 30 mins by gamma counting analysis; assay type: ADME, organism-based; settings: in vivo, 0.5 h; how it was run: as §2
[11] = system: Urinary bladder; assay: Biodistribution in CD1 mouse bladder at 200 to 300 kBq, iv measured at 60 mins by gamma counting analysis; assay type: ADME, organism-based; settings: in vivo, 1 h; how it was run: as §2
[12] = system: Heart; assay: Biodistribution in CD1 mouse heart at 200 to 300 kBq, iv measured at 5 mins by gamma counting analysis; assay type: ADME, organism-based; settings: in vivo; how it was run: as §2
[13] = system: Blood; assay: Biodistribution in CD1 mouse blood at 200 to 300 kBq, iv measured at 30 mins by gamma counting analysis; assay type: ADME, organism-based; settings: in vivo, 0.5 h; how it was run: as §2
[14] = system: Liver; assay: Biodistribution in CD1 mouse liver at 200 to 300 kBq, iv measured at 60 mins by gamma counting analysis in presence of SSR180711; assay type: ADME, organism-based; settings: in vivo, 1 h
How it was run: (§4)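 Blocking design in female CD-1 mice, n = 7 per group. The blocker was given at 10 mg kg^-1 i.p. in 0.9% saline 10 min before i.v. 200–300 kBq [18F]radiotracer. Mice were killed at 60 min p.i. and organs weighed and gamma-counted as % ID per g wet weight. Blocked groups were compared with controls by two-tailed independent Student's t test.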

[15] = system: Spleen; assay: Biodistribution in CD1 mouse spleen at 200 to 300 kBq, iv measured at 60 mins by gamma counting analysis in presence of SSR180711; assay type: ADME, organism-based; settings: in vivo, 1 h; how it was run: as §4
[16] = system: Heart; assay: Biodistribution in CD1 mouse heart at 200 to 300 kBq, iv measured at 15 mins by gamma counting analysis; assay type: ADME, organism-based; settings: in vivo, 0.25 h; how it was run: as §2
[17] = system: Mus musculus; assay: Biodistribution in CD1 mouse adrenal at 200 to 300 kBq, iv measured at 60 mins by gamma counting analysis in presence of SSR180711; assay type: ADME, organism-based, Adrenal gland; settings: in vivo, 1 h
How it was run: (§5)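 Blocking study in female CD-1 mice, n = 7 per blocker, with a matching control group. SSR180711 or NS6740 given at 10 mg kg⁻¹ ip in 0.9% saline 10 min before iv radiotracer (200–300 kBq). Organs taken at 60 min p.i., weighed and gamma-counted; uptake as % ID per g wet weight. Compared with control by two-tailed independent Student's t test.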

[18] = system: Lung; assay: Biodistribution in CD1 mouse lung at 200 to 300 kBq, iv measured at 30 mins by gamma counting analysis; assay type: ADME, organism-based; settings: in vivo, 0.5 h; how it was run: as §3
[19] = Biodistribution in CD1 mouse urine at 200 to 300 kBq, iv measured at 60 mins by gamma counting analysis; assay type: ADME, organism-based; settings: in vivo, 1 h; how it was run: as §1
[20] = system: Stomach; assay: Biodistribution in CD1 mouse stomach at 200 to 300 kBq, iv measured at 60 mins by gamma counting analysis in presence of SSR180711; assay type: ADME, organism-based; settings: in vivo, 1 h; how it was run: as §4
[21] = system: Mus musculus; assay: Biodistribution in CD1 mouse large intestine at 200 to 300 kBq, iv measured at 60 mins by gamma counting analysis in presence of SSR180711; assay type: ADME, organism-based; settings: in vivo, 1 h; how it was run: as §5
[22] = system: Femur; assay: Biodistribution in CD1 mouse femur at 200 to 300 kBq, iv measured at 30 mins by gamma counting analysis; assay type: ADME, organism-based; settings: in vivo, 0.5 h; how it was run: as §2
[23] = system: Mus musculus; assay: Biodistribution in CD1 mouse large intestine at 200 to 300 kBq, iv measured at 15 mins by gamma counting analysis; assay type: ADME, organism-based; settings: in vivo, 0.25 h; how it was run: as §2
[24] = system: Stomach; assay: Biodistribution in CD1 mouse stomach at 200 to 300 kBq, iv measured at 5 mins by gamma counting analysis; assay type: ADME, organism-based; settings: in vivo; how it was run: as §3
[25] = system: Kidney; assay: Biodistribution in CD1 mouse kidney at 200 to 300 kBq, iv measured at 60 mins by gamma counting analysis; assay type: ADME, organism-based; settings: in vivo, 1 h; how it was run: as §2

In the case of `O=C(Oc1ccc(Br)cc1)N1CCN2CCC1CC2` [SSR180711], the Drug uptake [1] is reported as 123 % ID/g, the Drug uptake [2] is reported as 5.65 % ID/g and the Drug uptake [3] is reported as 0.18 % ID/g. The Drug uptake [4] was 3.44 % ID/g, the Drug uptake [5] was 3.12 % ID/g and the Drug uptake [6] was 1.45 % ID/g. For the same compound, the Drug uptake [7] was 2.75 % ID/g, the Drug uptake [8] was 1.59 % ID/g and the Drug uptake [9] was 1.6 % ID/g. The Drug uptake [10] was 8.5 % ID/g, the Drug uptake [11] was 1.88 % ID/g and the Drug uptake [12] was 3.35 % ID/g. The Drug uptake [13] was 1.01 % ID/g, the Drug uptake [14] was 6.45 % ID/g and the Drug uptake [15] was 7.53 % ID/g. For the same compound, the Drug uptake [16] was 2.96 % ID/g, the Drug uptake [17] was 3.65 % ID/g and the Drug uptake [18] was 6.78 % ID/g. The Drug uptake [19] was 152 % ID/g, the Drug uptake [20] was 7.76 % ID/g and the Drug uptake [21] was 5.46 % ID/g. For the same compound, the Drug uptake [22] was 1.48 % ID/g, the Drug uptake [23] was 2.65 % ID/g and the Drug uptake [24] was 3.92 % ID/g. The Drug uptake [25] was 10.4 % ID/g.
